In ChEMBL document CHEMBL4138103, “Discovery of efficient stimulators for adult hippocampal neurogenesis based on scaffolds in dragon's blood” (Eur J Med Chem, 2017):
Active and inactive are the calls of the source. No cut-off for these calls is given here.

Tests used:
[1] = Cytotoxicity against human SH-SY5Y cells assessed as cell survival at 100 uM after 24 hrs by MTT assay relative to control; type: cell-based; conditions: read-out: Survival
In short: (§1)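 SH-SY5Y human neuroblastoma cells seeded at 5 × 10⁴ cells/mL, incubated 24 h at 37 °C, then exposed to compounds at final concentrations of […] for 24 h. MTT added for a further 4 h at 37 °C. Absorbance read at 570 nm and reported as percent viability. Five parallel samples per condition.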

[2] = Cytotoxicity against human SH-SY5Y cells assessed as cell survival at 500 uM after 24 hrs by MTT assay relative to control; type: cell-based; conditions: read-out: Survival; in short: as §1
[3] = Cytotoxicity against human SH-SY5Y cells assessed as cell survival at 1000 uM after 24 hrs by MTT assay relative to control; type: cell-based; conditions: read-out: Survival; in short: as §1
[4] = tested on: Rattus norvegicus; assay: In vivo neurogenic activity in Sprague-Dawley rat neural progenitor cells at 4 mg/kg, ip qd pretreated for 28 days followed by BrdU addition at 2 hrs interval for twice on day 29 measured after 24 hrs by BrdU incorporation assay relative to control; type: functional
In short: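 Male SD rats aged 10 weeks, acclimatized 7 days (11 weeks old at start), dosed ip once daily for 28 days with compound in soybean oil containing 10% ethanol; vehicle group received 10% ethanol in oil. On day 29, BrdU in saline given twice at 100 mg/kg, 2 h apart. Rats sacrificed 24 h after the last BrdU. BrdU+ cells in SGZ-GCL counted by DAB immunostaining of 30 µm cryosections; n = 8; mean ± SEM.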

Row | SMILES | viability at 24 h, 100 µM [1] [%] | viability at 24 h, 500 µM [2] [%] | viability at 24 h, 1000 µM [3] [%] | Activity [4]
1 | CC(=O)c1ccc(/C=C/c2ccc3c(c2)OCO3)cc1 | 70.3 | 63.5 | 53.9 | –
2 | C(=C\c1ccc2c(c1)OCO2)/c1ccc(OCc2ccccc2)cc1 | 67.3 | 72.7 | 80.6 | –
3 | COc1ccc(C(=O)/C=C/c2ccc(O)c(OC)c2)cc1 | 13.3 | 39.8 | 165 | –
4 | COc1ccc(/C=C/c2cccc(OC(F)(F)F)c2)cc1 | 40.2 | 40.5 | 38.7 | –
5 | COc1ccc(/C=C/c2ccc(N)cc2)cc1OC | 53.7 | 51.7 | 50.4 | –
6 | COc1ccc(/C=C/c2ccc(NC(C)=O)c(F)c2)cc1 | 14.2 | 1.52 | 0.69 | –
7 | CC(=O)Nc1ccc(C#Cc2ccc3c(c2)OCO3)cc1 | 63.2 | 51.3 | 35.2 | inactive
8 | Oc1ccc(/C=C/c2cccc(OC(F)(F)F)c2)cc1 | 77.1 | 55.4 | 5.06 | –
9 | COc1ccc(C#Cc2cc(C(F)(F)F)cc(C(F)(F)F)c2)cc1 | 28.6 | 20.9 | 18.3 | –
10 | COc1ccc(/C=C/c2cccc(C#N)c2)cc1 | 66.3 | 67 | 48.3 | –
11 | COc1ccccc1/C=C/c1ccc2c(c1)OCO2 | 36.1 | 33.6 | 23.6 | –
12 | CC(=O)Nc1ccc(/C=C/c2ccc3c(c2)OCO3)cc1F | 86.7 | 82 | 75.1 | Active
13 | O=C(Nc1ccc(/C=C/c2ccc3c(c2)OCO3)cc1)C(F)(F)F | 75.2 | 53.4 | 41.5 | inactive
14 | C(#Cc1ccc2c(c1)OCO2)c1ccsc1 | 46.2 | 32.9 | 21 | –
15 | CCCCCc1ccc(C#Cc2ccc(OCc3ccccc3)cc2)cc1 | 62.6 | 51.3 | 49 | –
16 | C(#Cc1cccs1)c1ccc2c(c1)OCO2 | 43.9 | 27.5 | 17.7 | –
17 | COc1ccc(/C=C/c2ccc(O)cc2)cc1OC | 56.8 | 44.1 | 35.3 | –
18 | COc1ccc(C#Cc2ccc(OC)c(OC)c2)cc1 | 94.1 | 78.9 | 65.5 | –
19 | COc1cccc(/C=C/c2ccc(NC(C)=O)cc2)c1 | 44.5 | 26.1 | 11.9 | –
20 | CC(=O)Nc1cccc(/C=C/c2ccc3c(c2)OCO3)c1 | 20.9 | 7.78 | 2.7 | –
21 | COc1cccc(/C=C/c2ccc3c(c2)OCO3)c1 | 72.5 | 52.7 | 32 | –
22 | Oc1ccc(/C=C/c2ccc(Cl)cc2)cc1O | 107 | 69.2 | 38.5 | –
23 | CN(C)c1ccc(/C=C/C(=O)c2ccc3c(c2)OCO3)cc1 | 49.8 | 40.2 | 23.7 | –
24 | COc1ccc(/C=C/c2ccc(Cl)cc2)cc1OC | 57.3 | 51.6 | 56.4 | –

Row | SMILES | viability at 24 h, 100 µM [1] [%] | viability at 24 h, 500 µM [2] [%] | viability at 24 h, 1000 µM [3] [%] | Activity [4]
25 | CC(=O)Nc1ccc(/C=C/C(=O)c2ccc3c(c2)OCO3)cc1 | 6.71 | 2.78 | 4.69 | –
26 | Oc1ccc(/C=C/c2cc(F)cc(F)c2)cc1 | -13.6 | -11 | -7.78 | –
27 | COc1ccc(/C=C/c2ccc(N)c(F)c2)cc1 | 80 | 65.1 | 47.8 | –
28 | Nc1ccc(/C=C/c2ccc3c(c2)OCO3)cc1 | 47.6 | 39.1 | 32.2 | –
29 | C(=C\c1ccc2c(c1)OCO2)/c1ccncc1 | 8.43 | 4.26 | 3.56 | –
30 | COc1ccc(C(=O)/C=C/c2ccc3c(c2)OCO3)c(O)c1 | 90.4 | 59.9 | 49.3 | –
31 | COc1ccc(C#Cc2cc(C)cc(C)c2)cc1 | 54.2 | 24.3 | 22.1 | –
32 | Cc1cc(C)cc(/C=C/c2ccc(O)cc2)c1 | 7.31 | 1.84 | 2.88 | –
33 | Nc1ccc(/C=C/c2cccc(OC(F)(F)F)c2)cc1 | 51.8 | 31.9 | 26.9 | –
34 | COc1cc(/C=C/C(=O)c2ccc(O)cc2)cc(OC)c1 | 5.64 | 3.53 | 2.57 | –
35 | Cc1ccc(C#Cc2ccc(OCc3ccccc3)cc2)cc1 | 94.2 | 72.5 | 68 | –
36 | COc1cc(/C=C/c2ccc3c(c2)OCO3)cc(OC)c1 | 74 | 60.9 | 45.7 | –
37 | Oc1ccc(/C=C/c2cc(C(F)(F)F)cc(C(F)(F)F)c2)cc1 | -4.81 | -0.07 | -3.86 | –
38 | CC(=O)c1ccc(/C=C/c2ccc(O)cc2)cc1 | 94.4 | 59.2 | 24.6 | –
39 | COc1ccc2c(c1)OC(c1ccc3c(c1)OCO3)CC2=O (centres undefined) | 73.2 | 44.8 | 27.3 | –
40 | CCCCCOc1ccc(C#Cc2ccc3c(c2)OCO3)cc1 | 69.8 | 22.9 | 15.3 | –
41 | N#Cc1cccc(/C=C/c2ccc(O)cc2)c1 | 20.9 | 16.9 | 14.9 | –
42 | COc1ccc(/C=C/C(=O)c2ccc3c(c2)OCO3)cc1O | 44.7 | 22.2 | 17.1 | –
43 | Cc1ccc(C#Cc2ccc3c(c2)OCO3)cc1 | 51.9 | 24.8 | 23.7 | –
44 | COc1cc(/C=C/c2ccc(O)cc2)cc(OC)c1OC | 27.5 | 25.9 | 21.2 | –
45 | COc1cc(/C=C/C(=O)c2ccc3c(c2)OCO3)ccc1O | 16.3 | 25.2 | 26.2 | –
46 | Oc1ccc(/C=C/c2ccc3c(c2)OCCO3)cc1 | 2.8 | 2 | -0.08 | –
47 | CC(=O)Oc1ccc(/C=C/c2cc(C)cc(C)c2)cc1 | 3.24 | 2.8 | 18.4 | –
